According to paper PMC4040673 (Cell Death & Disease, 2014):

Experiments:
[1] = test system: isolated mitochondria from HT-22 cells; experiment: CCCP-induced depolarization / MPT pore opening in isolated HT-22 mitochondria; format: cell-based, mouse; details: 50 μM CCCP
How it was run: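 Then treated with 50 μM CCCP protonophore. Δψm followed with 20 nM DiOC6(3) on a fluorescence plate reader. Measurements in triplicate, representative of at least three independent experiments.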

HT-22 cells [2] = experiment: Intracellular Ca2+; format: cell-based, mouse; details: glutamate 12 h, Fluo-4; n = 8
How it was run: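 Transfected HT-22 cells seeded in 96-well plates and grown 24 h, then treated with 2 mM glutamate for 12 h. Fluo-4 AM (5 μM) added to the medium for 30 min. After washing, fluorescence read on a plate reader at excitation 485 nm and emission 520 nm.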

CypA [3] = biological target: CypA (Homo sapiens, UniProt P62937); experiment: SPR direct binding to immobilized CypA
tAIF = experiment: SPR binding of peptides to tAIF; parameters: species or system mouse; details: direct binding to immobilized protein, applied concentration range
HT-22 cells [4] = experiment: Cell viability; format: cell-based, mouse; details: siRNA transfected (Lipofectamine-2000), glutamate 2 mM, 12 h
How it was run: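 HT-22 cells seeded at 10 000 cells/well in 96-well plates, in DMEM with 10% heat-inactivated calf serum at 37 °C. siRNA transfected with Lipofectamine-2000, then exposed to 2 mM glutamate for 12 h. MTT at 0.5 mg/ml for 1 h; absorbance read at 570 nm with 630 nm reference. Controls set to 100%. At least three repeats, n=8 per condition.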

HT-22 cells [5] = experiment: Annexin-V-FITC/PI flow cytometry in glutamate-treated HT-22 cells; format: cell-based, mouse; details: siRNA transfected; glutamate 2 mM
How it was run: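 HT-22 cells grown at 37 °C, 5% CO2 in DMEM with 10% heat-inactivated calf serum. Transfected with scrambled or mouse CypA siRNA (Lipofectamine-2000), then given 2 mM glutamate. Stained with Annexin-V-FITC/PI by kit and run on a FACScan: FITC excited at 488 nm, emission 530±40 nm; PI excited at 488 nm, emission 680±30 nm. Experiments repeated at least three times.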

HT-22 cells [6] = experiment: Real-time impedance; format: cell-based, mouse; details: siRNA transfected; glutamate 2 mM, ~15 h, n=8
AIF = format: cell-based, mouse; details: peptide 50 μM or siRNA transfected; glutamate 2 mM, 12 h
How it was run: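 HT-22 cells carried siRNA (Lipofectamine-2000) or 50 μM peptide (cationic lipid protein-transfection reagent) and were seeded on chamber slides. Exposed to 2 mM glutamate for 12–14 h. Fixed in 4% paraformaldehyde, permeabilised with 0.04% Triton X, and immunostained for AIF with Alexa 568/488 secondaries and DAPI. Imaged by confocal laser scanning with a 63× 1.4-NA oil objective.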

HT-22 cells [7] = experiment: Cell viability of glutamate-treated HT-22 cells in medium without Ca2+; format: cell-based, mouse; details: glutamate 2 mM, 12–14 h, n=4
CypA [8] = experiment: siRNA knockdown of CypA; format: cell-based, mouse; details: HT-22, RT-PCR and immunoblotting
How it was run: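 HT-22 cells transfected with scrambled or mouse CypA siRNA (Lipofectamine-2000). One-step RT-PCR on total RNA, GAPDH as reference: cDNA step 60 °C 30 min, 95 °C 2 min, then 30 cycles of 95 °C 30 s, 57 °C 1 min, 70 °C 2 min. Lysates run on SDS-PAGE and blotted to PVDF. Primary antibody overnight at 4 °C, HRP secondary 1:2500, chemiluminescence; tubulin or actin as loading control.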

Sequence of CypA (Homo sapiens, UniProt P62937) (P62937 whole entry): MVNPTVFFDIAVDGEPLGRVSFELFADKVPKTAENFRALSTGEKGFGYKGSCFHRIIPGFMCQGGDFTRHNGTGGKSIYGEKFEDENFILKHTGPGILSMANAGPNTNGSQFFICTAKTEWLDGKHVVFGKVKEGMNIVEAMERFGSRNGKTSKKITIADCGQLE

`N#CC(C#N)=NNc1cccc(Cl)c1` [CCCP, carbonyl cyanide m-chlorophenyl hydrazone] was tested. Which “loss of Δψm induced by CCCP” value [1] did it give?
Its value is “strong loss of Δψm”.

For `N[C@@H](CCC(=O)O)C(=O)O` [Glutamate], which “intracellular Ca2+ concentration induced by glutamate” value (HT-22 cells [2]) is on record?
Its value is “dose-dependent increase”.

Which “affinity for CypA (in words)” value (CypA [3]) does the source give for ILPEYLSNWTMEKVRREG [AIF(343–360)] here?
Its value is “very weak affinity”.

What about the “fold lower affinity for CypA compared with AIF(370–394)” value (CypA [3]; ratio of KD values) of the same compound?
Its value is 1000 fold.

And the “affinity to tAIF (in words)” value (tAIF)?
The value was “No affinity to tAIF was detected”.

For “siCypA: mouse siRNA targeting CypA: siCypAFw 5′-CUGAAUGGCUGGAUGGCAA-3′ and siCypARev 5′-UUGCCAUCCAGCCAUUCAG-3′ (chemistry not given here)”, which “protection against glutamate-induced cell death by siRNA, MTT” value (HT-22 cells [4]) is on record?
Its value is “full protection”.

What about the “protection against glutamate-induced cell death by siRNA, Annexin-V/PI” value (HT-22 cells [5]) of the same compound?
Its value is “full protection”.

And the “protection against glutamate-induced cell death by siRNA, impedance” value (HT-22 cells [6])?
The value was “full protection”.

What about the “glutamate-induced nuclear translocation of AIF” value (AIF) of the same compound?
The value was “very weak nuclear AIF staining”.

What about the “protective effect combined with depletion of extracellular Ca2+” value (HT-22 cells [7]) of the same compound?
The value was “additive protective effects to depletion of extracellular Ca^2+”.

What about the “CypA expression after siRNA” value (CypA [8]) of the same compound?
The value was “significantly reduced”.
